hiPSC survival = enhancers of single-cell hiPSC survival, primary screen, ATPlite luminescence; 100% = ROCK inhibitor wells, 0% = DMSO; survival enhancement, % at 20 µM; hit rate 0.044% among 360,000; AID 602274, 2012; in the data active means survival enhancement above about 18%;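 further: cells exposed to compounds for 16 hours before the ATP read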
TAG inh = inhibitors of triacylglycerol accumulation, primary screen, cell-based, uHTS, fluorescence, H9c2 | H9c2 cells, Nile Red lipid (TAG) fluorescence; cells loaded with 200 µM oleic acid | inhibition, % at 12.5 µM | hit rate 0.66% among 230,000 | AID 651582, 2012;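 active means pattern-corrected inhibition of lipid staining of at least 50% with the nuclear-stain viability signal not falling by more than 50%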
Lipid droplet = inhibitors of hepatocyte lipid droplet formation, primary screen, imaging, high-throughput imaging, BODIPY stain; AML12 mouse hepatocytes, oleate lipid droplets; inhibition, % at 6.5 µM; hit rate 0.4% among 240,000; AID 1656, 2009;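 active means lipid droplet intensity inhibited by at least 50%, with more than 500 cells counted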
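Assay system: AML12 mouse liver cells | Compound dosing: One dose, 6.5 µM compound | Read-out basis: Droplet intensity reduction, % inhibition | Measured by: Fluorescence imaging, 20x objective, two fields per well | Schedule: Overnight treatment with compound plus oleate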
Gli-Sufu block = Gli-Sufu pathway antagonists, primary screen, luciferase luminescence, Sufu-KO-LIGHT cells, uHTS; Sufu-KO-LIGHT fibroblasts, Gli luciferase reporter luminescence; inhibition, % at 5 µM; hit rate 0.74% among 340,000; AID 588413, 2011;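 active means inhibition above about 55%, limit read from the data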
697 NFkB inh = inhibitors of PMA/ionomycin-induced NF-kB reporter, 697 cells, primary screen, B-cell NF-kB inhibitor project, cell-based, luminescence, uHTS. 697 B-cell NF-kB luciferase reporter, 16 h. inhibition, % at 4 µM. hit rate 0.33% among 330,000; in the data active means inhibition above about 35%
Jurkat NFkB inh = inhibitors of induced NF-kB luciferase reporter, primary screen, TCR NF-kB activation inhibitor project, cell-based, luminescence, uHTS; Jurkat, PMA/ionomycin-induced NF-kB luciferase reporter; inhibition, % at 4 µM; hit rate 0.53% among 330,000; AID 435003, 2010; in the data active means inhibition above about 50%
Numbers stand for hits. Sampled rows, rich in hits. Any-hit rate of the full collection: about 1.8%.

CCN1C[C@@H]2[C@@H]3C(=O)N(Cc4ccccc4)C(=O)[C@@H]3[C@](CC)(C1=O)N2C(=O)c1ccc(C(F)(F)F)cc1 was read as hiPSC survival inactive, TAG inh inactive, Gli-Sufu block inactive, 697 NFkB inh inactive and Jurkat NFkB inh inactive.
For O=C(COc1ccc(Cl)cc1)NCc1ccc(F)cc1 the results were hiPSC survival inactive, TAG inh inactive, Lipid droplet inactive, Gli-Sufu block inactive, 697 NFkB inh inactive and Jurkat NFkB inh inactive.
For CC1(C)CC[C@]2(C(=O)n3ccnc3)CC[C@]3(C)[C@H](C(=O)C=C4[C@@]5(C)C=C(C#N)C(=O)C(C)(C)[C@@H]5CC[C@]43C)[C@@H]2C1 the results were hiPSC survival inactive, TAG inh inactive and Gli-Sufu block 93.
For CCOC(=O)C1(CCOc2ccccc2)CCN(Cc2cccc(OCCO)c2)CC1 the results were hiPSC survival inactive, TAG inh inactive, Lipid droplet inactive, Gli-Sufu block inactive, 697 NFkB inh inactive and Jurkat NFkB inh inactive.
For COc1ccc(S(=O)(=O)N(C)C[C@H]2Oc3c(NC(=O)Nc4ccc(C(F)(F)F)cc4)cccc3C(=O)N([C@H](C)CO)C[C@@H]2C)cc1 the results were hiPSC survival inactive, TAG inh 57, Gli-Sufu block inactive, 697 NFkB inh inactive and Jurkat NFkB inh inactive.
`CCCCC(=O)Nc1nnc(SCC(=O)NCC2CCCO2)s1` (stereo unspecified) gave hiPSC survival inactive, TAG inh inactive, Gli-Sufu block inactive, 697 NFkB inh inactive and Jurkat NFkB inh inactive.
`COc1ccccc1C=NN=C(NN=Cc1ccccc1OC)NN=Cc1ccccc1OC` gave hiPSC survival inactive, TAG inh 56 and Gli-Sufu block inactive.
CCOc1ccc(CCNC(=O)Cn2ccc3ccccc3c2=O)cc1OCC was read as hiPSC survival inactive, TAG inh inactive, Lipid droplet 50.0, Gli-Sufu block inactive, 697 NFkB inh inactive and Jurkat NFkB inh inactive.
Screening CC(C)(C)c1ccc(CN2N=Nc3ccccc3S2(=O)=O)cc1 returned hiPSC survival inactive, TAG inh 51, Gli-Sufu block inactive, 697 NFkB inh inactive and Jurkat NFkB inh inactive.
Screening O=C(Nc1ccc([N+](=O)[O-])cc1)Nc1ccc(OC(F)F)c(Cl)c1 returned hiPSC survival inactive, Lipid droplet inactive and Gli-Sufu block 58.
Screening COc1cc(/C=C2\SC(=S)N(CCC(=O)N3CCCCC3)C2=O)cc(OC)c1OC returned hiPSC survival inactive, Gli-Sufu block inactive, 697 NFkB inh inactive and Jurkat NFkB inh inactive.
Screening O=C(NCC(c1ccc(F)cc1)N1CCOCC1)c1cccc(Br)c1 (stereo unspecified) returned hiPSC survival inactive, TAG inh inactive, Lipid droplet inactive, Gli-Sufu block inactive, 697 NFkB inh inactive and Jurkat NFkB inh inactive.
For C/C(CCc1ccccc1)=N\NC(=O)CC(=O)NCCc1ccccc1 the results were hiPSC survival inactive, Lipid droplet inactive, Gli-Sufu block inactive, 697 NFkB inh inactive and Jurkat NFkB inh inactive.
CN(CCCNC(=O)c1nn(C)c2c1CS(=O)(=O)c1ccccc1-2)Cc1ccccc1 was read as hiPSC survival inactive, Lipid droplet inactive, Gli-Sufu block inactive, 697 NFkB inh inactive and Jurkat NFkB inh inactive.
`COc1ccc(-c2nc(-c3ccc(Br)o3)no2)cc1OC` gave hiPSC survival inactive, TAG inh inactive, Lipid droplet inactive, Gli-Sufu block inactive, 697 NFkB inh inactive and Jurkat NFkB inh inactive.
`O=C(CNC(=O)c1ccco1)NCC(=O)OCC(=O)c1ccc(Cl)c([N+](=O)[O-])c1` gave hiPSC survival inactive, Lipid droplet inactive, Gli-Sufu block inactive, 697 NFkB inh inactive and Jurkat NFkB inh inactive.
`O=C(OCn1ncc(Cl)c(Cl)c1=O)c1cccc(C(F)(F)F)c1` gave hiPSC survival 74.7, Gli-Sufu block inactive, 697 NFkB inh inactive and Jurkat NFkB inh inactive.
Screening O=C(COC(=O)c1ccc(CO)cc1)Nc1ccc(OC(F)F)cc1 returned hiPSC survival inactive, TAG inh inactive, Lipid droplet inactive, Gli-Sufu block inactive, 697 NFkB inh inactive and Jurkat NFkB inh inactive.
For CCOc1cnn(-c2ccccc2)c(=O)c1Cl the results were hiPSC survival 58, Gli-Sufu block inactive, 697 NFkB inh inactive and Jurkat NFkB inh inactive.
`CC(=O)c1c(C)[nH]c(C(=O)COC(=O)c2cc(C)oc2C)c1C` gave hiPSC survival inactive, TAG inh inactive, Gli-Sufu block inactive, 697 NFkB inh inactive and Jurkat NFkB inh inactive.
Screening Cc1cc(=O)oc2cc(NC(=O)c3ccccc3C(=O)O)ccc12 returned hiPSC survival inactive, Gli-Sufu block inactive, 697 NFkB inh inactive and Jurkat NFkB inh inactive.
`COC(=O)c1cc2c(n1S(=O)(=O)c1ccc(C)cc1)C(=O)C(=O)c1[nH]cc(C(=O)OCc3ccccc3)c1-2` gave hiPSC survival inactive, TAG inh inactive and Gli-Sufu block 86.6.
Screening COc1cc(=O)[nH]c(SC(C)C(=O)Nc2cc(C)on2)n1 (stereo unspecified) returned hiPSC survival inactive, Lipid droplet inactive, Gli-Sufu block inactive, 697 NFkB inh inactive and Jurkat NFkB inh inactive.
Screening CCOC(=O)C(NC(=O)c1cccc(Cl)c1)(OCc1ccccc1)C(F)(F)F (stereo unspecified) returned hiPSC survival inactive, Lipid droplet 71, Gli-Sufu block inactive, 697 NFkB inh inactive and Jurkat NFkB inh inactive.
For Cc1ccc(C)c(N(C(=O)c2csnn2)C(C(=O)NC2CCCCC2)c2ccccn2)c1 (stereo unspecified) the results were hiPSC survival inactive, Lipid droplet inactive, Gli-Sufu block inactive, 697 NFkB inh inactive and Jurkat NFkB inh inactive.
`Cc1cccc(NC(=O)c2nc[nH]c2C(=O)NCCCCNC(=O)c2[nH]cnc2C(=O)Nc2cccc(C)c2)c1` gave hiPSC survival inactive, TAG inh 77.6, Gli-Sufu block inactive, 697 NFkB inh inactive and Jurkat NFkB inh inactive.
For CCCCCC[N+](C)(C)CC/C=C1/c2ccccc2Sc2ccc(Cl)cc21 the results were hiPSC survival inactive, TAG inh 56, Lipid droplet inactive, Gli-Sufu block inactive, 697 NFkB inh inactive and Jurkat NFkB inh inactive.
Screening Cc1noc(C)c1C(=O)OCC(=O)Nc1cccc(S(=O)(=O)N(C)C)c1 returned hiPSC survival inactive, Lipid droplet inactive, Gli-Sufu block inactive, 697 NFkB inh inactive and Jurkat NFkB inh inactive.
`NS(=O)(=O)c1ccc(NC(=S)N2CCN(c3ccc(Cl)c(Cl)c3)CC2)cc1` gave hiPSC survival inactive, Lipid droplet inactive, Gli-Sufu block 59, 697 NFkB inh inactive and Jurkat NFkB inh inactive.
For COc1cc(/C=N/NC(=O)c2ccncc2)ccc1OC(=O)c1ccco1 the results were hiPSC survival inactive, Lipid droplet inactive, Gli-Sufu block inactive, 697 NFkB inh inactive and Jurkat NFkB inh inactive.
Cc1ccc2nc(N(CCCN(C)C)C(=O)c3cc(-c4cccs4)nc4ccccc34)sc2c1 was read as hiPSC survival inactive, TAG inh 54, Lipid droplet inactive, Gli-Sufu block inactive, 697 NFkB inh inactive and Jurkat NFkB inh inactive.
For CCOC(=O)C1(Cc2ccc(Cl)cc2)CCN(C(C)Cc2ccc(O)c(OC)c2)CC1 (stereo unspecified) the results were hiPSC survival inactive, Lipid droplet inactive, Gli-Sufu block 72, 697 NFkB inh inactive and Jurkat NFkB inh inactive.
